In ChEMBL document CHEMBL5724801, “EUbOPEN Chemogenomics Library - Multiplex” (2024):
Several values for one entry are separate records, joined by “and”; a condition that tells them apart may be missing. Equal entries are not always repeated.

Test system: HEK-293T
Assay: Multiplex assay against HEK293T
Format: toxicity, cell-based
Conditions: human
Outline: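 Cells stained live at seeding with Hoechst33342, BioTracker Green Microtubule Cytoskeleton Dye, MitoTracker Red and Annexin V Alexa Fluor 680 were imaged on a CQ1 microscope at 37°C and 5% CO2 after compound addition. Their classification by CellPathfinder machine-learning gating ran from Hoechst high-intensity objects versus normal cells, to healthy, pyknosed or fragmented nuclei among normal cells, to mitotic or apoptotic among pyknosed cells. Tubulin, mitochondrial-mass and membrane-permeability phenotypes are per cents of healthy-nucleus cells.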

[1] = 12 h, 1 µM, compound concentration 1 uM
[2] = 12 h, 10 µM, compound concentration 10 uM
[3] = 24 h, 1 µM, compound concentration 1 uM
[4] = 24 h, 10 µM, compound concentration 10 uM
[5] = 48 h, 1 µM, compound concentration 1 uM
[6] = 48 h, 10 µM, compound concentration 10 uM

`Cn1cnc(-c2cnc(O[C@H]3CCN(C(=O)Cc4ccc(OC(F)(F)F)cc4)C[C@H]3F)c(C(N)=O)c2)c1` was tested, and the “Population Hoechst High Intensity Objects (%)” value [1] was 0.47% and 4.71%, the “Population Mitotic Cells (%)” value [1] was 91.23% and 91.04% and the “Population Normal (%)” value [1] was 99.53% and 95.29%. For the same compound, the “Population Pyknosed Nuclei (%)” value [1] was 40.24% and 73.63%, the “Total Cell Count” value [1] was 191 and the “Population Hoechst High Intensity Objects (%)” value [2] was 0.68% and 0.69%. The “Population Mitotic Cells (%)” value [2] was 87.04% and 85.37%, the “Population Normal (%)” value [2] was 99.32% and 99.31% and the “Population Pyknosed Nuclei (%)” value [2] was 55.29% and 86.01%. The “Total Cell Count” value [2] was 144, the “Population Healthy Nuclei (%)” value [3] was 76.21% and 29.41% and the “Population Hoechst High Intensity Objects (%)” value [3] was 0.45% and 3.61%. The “Population Mitotic Cells (%)” value [3] was 88.44% and 91.13%, the “Population Normal (%)” value [3] was 99.55% and 96.39% and the “Population Pyknosed Nuclei (%)” value [3] was 22.27% and 66.31%. The “Population Hoechst High Intensity Objects (%)” value [4] was 0.8% and 0%, the “Population Mitotic Cells (%)” value [4] was 68.57% and 83.33% and the “Population Normal (%)” value [4] was 99.2% and 100%. The “Population Pyknosed Nuclei (%)” value [4] was 37.84% and 76.43%, the “Total Cell Count” value [4] was 373 and 157 and the “Population Healthy Nuclei (%)” value [5] was 86.49% and 68.91%. For the same compound, the “Population Hoechst High Intensity Objects (%)” value [5] was 0% and 0.42%, the “Population Mitotic Cells (%)” value [5] was 89.54% and 83.58% and the “Population Normal (%)” value [5] was 100% and 99.58%. For the same compound, the “Population Pyknosed Nuclei (%)” value [5] was 10.34% and 28.15%, the “Population Healthy Nuclei (%)” value [6] was 80.81% and 60.93% and the “Population Hoechst High Intensity Objects (%)” value [6] was 0% and 2.27%. The “Population Mitotic Cells (%)” value [6] was 82.61% and 79.27%, the “Population Normal (%)” value [6] was 100% and 97.73% and the “Population Pyknosed Nuclei (%)” value [6] was 16.11% and 38.14%.

With `CCN1CCN(Cc2ccc(Nc3ncc(F)c(-c4cc(F)c5nc(C)n(C(C)C)c5c4)n3)nc2)CC1.CS(=O)(=O)O` the “Population Fragmented Nuclei (%)” value [1] was 2.72% and 5.37%, the “Population Healthy Nuclei (%)” value [1] was 46.26% and 18.79% and the “Population Hoechst High Intensity Objects (%)” value [1] was 1.01% and 0%. The “Population Membrane Permeable-Phenotype (%)” value [1] was 0.74% and 0%, the “Population Mitotic Cells (%)” value [1] was 90.67% and 79.65% and the “Population Normal (%)” value [1] was 98.99% and 100%. The “Population Pyknosed Nuclei (%)” value [1] was 51.02% and 75.84%, the “Population Tubulin-Different-Phenotype (%)” value [1] was 23.53% and 64.29% and the “Total Cell Count” value [1] was 297 and 149. The “Population Fragmented Nuclei (%)” value [2] was 1.2% and 2.36%, the “Population Hoechst High Intensity Objects (%)” value [2] was 0.4% and 0% and the “Population Membrane Permeable-Phenotype (%)” value [2] was 0%. For the same compound, the “Population Mitochondria Different-Phenotype (%)” value [2] was 53.85% and 28.57%, the “Population Mitotic Cells (%)” value [2] was 88.21% and 74.36% and the “Population Normal (%)” value [2] was 99.6% and 100%. The “Population Pyknosed Nuclei (%)” value [2] was 78% and 92.13%, the “Population Tubulin-Different-Phenotype (%)” value [2] was 84.62% and 28.57% and the “Total Cell Count” value [2] was 251 and 127. The “Population Fragmented Nuclei (%)” value [3] was 1.38% and 4.83%, the “Population Healthy Nuclei (%)” value [3] was 71.43% and 24.14% and the “Population Hoechst High Intensity Objects (%)” value [3] was 0.23% and 0%. The “Population Membrane Permeable-Phenotype (%)” value [3] was 2.9% and 2.86%, the “Population Mitochondria Different-Phenotype (%)” value [3] was 26.13% and 22.86% and the “Population Mitotic Cells (%)” value [3] was 82.2% and 83.5%. The “Population Normal (%)” value [3] was 99.77% and 100%, the “Population Pyknosed Nuclei (%)” value [3] was 27.19% and 71.03% and the “Population Tubulin-Different-Phenotype (%)” value [3] was 47.42% and 25.71%. For the same compound, the “Total Cell Count” value [3] was 435 and 145, the “Population Fragmented Nuclei (%)” value [4] was 0.69% and 4.07% and the “Population Healthy Nuclei (%)” value [4] was 25.86% and 10.57%. For the same compound, the “Population Hoechst High Intensity Objects (%)” value [4] was 0%, the “Population Membrane Permeable-Phenotype (%)” value [4] was 0% and 23.08% and the “Population Mitochondria Different-Phenotype (%)” value [4] was 52% and 38.46%. The “Population Mitotic Cells (%)” value [4] was 64.32% and 55.24%, the “Population Normal (%)” value [4] was 100% and the “Population Pyknosed Nuclei (%)” value [4] was 73.45% and 85.37%. The “Population Tubulin-Different-Phenotype (%)” value [4] was 93.33% and 53.85%, the “Total Cell Count” value [4] was 290 and 123 and the “Population Fragmented Nuclei (%)” value [5] was 2.67% and 1.8%. For the same compound, the “Population Healthy Nuclei (%)” value [5] was 85.01% and 53.89%, the “Population Hoechst High Intensity Objects (%)” value [5] was 0.13% and 0% and the “Population Membrane Permeable-Phenotype (%)” value [5] was 9.27% and 2.22%. The “Population Mitochondria Different-Phenotype (%)” value [5] was 37.67% and 48.89%, the “Population Mitotic Cells (%)” value [5] was 82.47% and 79.73% and the “Population Normal (%)” value [5] was 99.87% and 100%. For the same compound, the “Population Fragmented Nuclei (%)” value [6] was 3.24% and 4.8%, the “Population Healthy Nuclei (%)” value [6] was 28.78% and 13.6% and the “Population Hoechst High Intensity Objects (%)” value [6] was 0% and 0.79%. For the same compound, the “Population Membrane Permeable-Phenotype (%)” value [6] was 1.25% and 0%, the “Population Mitochondria Different-Phenotype (%)” value [6] was 96.25% and 58.82% and the “Population Mitotic Cells (%)” value [6] was 30.16% and 40.2%. For the same compound, the “Population Normal (%)” value [6] was 100% and 99.21%, the “Population Pyknosed Nuclei (%)” value [6] was 67.99% and 81.6% and the “Population Tubulin-Different-Phenotype (%)” value [6] was 85% and 58.82%. For the same compound, the “Total Cell Count” value [6] was 278 and 126.

With `CCn1c(-c2nc3cc(C(=O)N4CCCC(N)C4)ccc3n2C)cc2ccccc21.Cl` (configuration not stated) the “Population Fragmented Nuclei (%)” value [1] was 9% and 5% and 1.84% and 3.31%, the “Population Hoechst High Intensity Objects (%)” value [1] was 7% and 6% and 0% and the “Population Membrane Permeable-Phenotype (%)” value [1] was 0%. The “Population Mitochondria Different-Phenotype (%)” value [1] was 52% [middle of 4 runs], the “Population Mitotic Cells (%)” value [1] was 87.4% [middle of 4 runs] and the “Population Normal (%)” value [1] was 92% and 93% and 100%. The “Total Cell Count” value [1] was 351 [middle of 4 runs], the “Population Fragmented Nuclei (%)” value [2] was 8% and 6% and 2.45% and 0.66% and the “Population Hoechst High Intensity Objects (%)” value [2] was 8% [middle of 4 runs]. For the same compound, the “Population Membrane Permeable-Phenotype (%)” value [2] was 0% and 0.78%, the “Population Mitotic Cells (%)” value [2] was 46% and 86.32% and 69.7% and the “Population Normal (%)” value [2] was 88% and 91% and 99.7% and 100%. For the same compound, the “Population Tubulin-Different-Phenotype (%)” value [2] was 66.67% [middle of 4 runs], the “Total Cell Count” value [2] was 398 [middle of 4 runs] and the “Population Fragmented Nuclei (%)” value [3] was 9% and 1.41% and 1.3%. For the same compound, the “Population Healthy Nuclei (%)” value [3] was 79% [middle of 4 runs], the “Population Hoechst High Intensity Objects (%)” value [3] was 6% and 4% and 0.2% and 0% and the “Population Membrane Permeable-Phenotype (%)” value [3] was 0% and 1.42% and 4.76%. For the same compound, the “Population Mitochondria Different-Phenotype (%)” value [3] was 37% [middle of 4 runs], the “Population Mitotic Cells (%)” value [3] was 64% and 60% and 92.7% and 77.27% and the “Population Normal (%)” value [3] was 93% and 95% and 99.8% and 100%. The “Population Tubulin-Different-Phenotype (%)” value [3] was 22% and 14% and 16.24% and 11.9%, the “Population Apoptotic (%)” value [4] was 51% and 40% and 33.59% and 49.56% and the “Population Hoechst High Intensity Objects (%)” value [4] was 12% and 9% and 0%. The “Population Membrane Permeable-Phenotype (%)” value [4] was 1% and 0% and 0.79%, the “Population Mitochondria Different-Phenotype (%)” value [4] was 72% [middle of 4 runs] and the “Population Mitotic Cells (%)” value [4] was 48% and 59% and 66.41% and 50.44%. For the same compound, the “Population Normal (%)” value [4] was 87% and 90% and 100%, the “Population Tubulin-Different-Phenotype (%)” value [4] was 64% and 58% and 63.64% and 33.33% and the “Population Fragmented Nuclei (%)” value [5] was 12% [middle of 4 runs]. The “Population Healthy Nuclei (%)” value [5] was 79% and 81% and 86.51% and 57.44%, the “Population Hoechst High Intensity Objects (%)” value [5] was 5% and 4% and 0% and the “Population Membrane Permeable-Phenotype (%)” value [5] was 1% and 0% and 6.55% and 0.89%. The “Population Mitochondria Different-Phenotype (%)” value [5] was 28% [middle of 4 runs], the “Population Mitotic Cells (%)” value [5] was 79% and 85% and 95.24% and 75.9% and the “Population Normal (%)” value [5] was 94% and 95% and 100%. For the same compound, the “Population Apoptotic (%)” value [6] was 50% and 52% and 28.06% and 40.68%, the “Population Healthy Nuclei (%)” value [6] was 73% and 79% and 77.55% and 60.49% and the “Population Membrane Permeable-Phenotype (%)” value [6] was 0% and 1.26% and 2.04%. For the same compound, the “Population Mitochondria Different-Phenotype (%)” value [6] was 65% and 71% and 79.5% and 83.67%, the “Population Mitotic Cells (%)” value [6] was 49% and 47% and 71.94% and 59.32% and the “Population Normal (%)” value [6] was 84% and 91% and 99.86% and 97.59%.
